From ChEMBL document CHEMBL4350999, “Enhanced tumor retention of NTSR1-targeted agents by employing a hydrophilic cysteine cathepsin inhibitor” (Eur J Med Chem, 2019)
Activity calls are given as the source filed them. The calls are words filed in the database; no cut-off is given here.

What was measured:
[1] = Ratio of drug uptake in SCID mouse xenograted with human HT-29 cells assessed as tumour retention to drug uptake in kidney of SCID mouse xenografted with human HT-29 cells measured after 4 hrs using 177Lu labelled compound; type: ADME, tissue-based, Tumor/Kidney
In short: (§1)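 Female SCID mice (5 weeks old) received s.c. flank HT-29 cells (5 × 10^6 in Matrigel). At ~80 mm3, two weeks later, mice were randomized and given 10 μCi (0.37 MBq) of purified 177Lu conjugate i.v. by tail vein. Mice were killed at 4, 24 or 72 h. Tissues were weighed and gamma counted as %ID/g, mean ± SD, n = 5. Tumor-to-tissue ratios were calculated.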

[2] = Ratio of drug uptake in SCID mouse xenograted with human HT-29 cells assessed as tumour retention to drug uptake in spleen of SCID mouse xenografted with human HT-29 cells measured after 4 hrs using 177Lu labelled compound; type: ADME, tissue-based, Tumor/Spleen; in short: as §1
[3] = Ratio of drug uptake in SCID mouse xenograted with human HT-29 cells assessed as tumour retention to drug uptake in small intestine of SCID mouse xenografted with human HT-29 cells measured after 72 hrs using 177Lu labelled compound; type: ADME, tissue-based, Tumor/Small intestine; in short: as §1
[4] = Ratio of drug uptake in SCID mouse xenograted with human HT-29 cells assessed as tumour retention to drug uptake in pancreas of SCID mouse xenografted with human HT-29 cells measured after 72 hrs using 177Lu labelled compound; type: ADME, tissue-based, Tumor/Pancreas; in short: as §1
[5] = Ratio of drug uptake in SCID mouse xenograted with human HT-29 cells assessed as tumour retention to drug uptake in liver of SCID mouse xenografted with human HT-29 cells measured after 72 hrs using 177Lu labelled compound; type: ADME, tissue-based, Tumor/Liver; in short: as §1
[6] = Ratio of drug uptake in SCID mouse xenograted with human HT-29 cells assessed as tumour retention to drug uptake in liver of SCID mouse xenografted with human HT-29 cells measured after 24 hrs using 177Lu labelled compound; type: ADME, tissue-based, Tumor/Liver; in short: as §1
[7] = Ratio of drug uptake in SCID mouse xenograted with human HT-29 cells assessed as tumour retention to drug uptake in pancreas of SCID mouse xenografted with human HT-29 cells measured after 4 hrs using 177Lu labelled compound; type: ADME, tissue-based, Tumor/Pancreas; in short: as §1
[8] = Drug internalization in human HT-29 cells assessed as efflux percentage measured at 24 hrs using 177Lu labelled compound by gamma counter method relative to control; type: ADME, cell-based; conditions: ht-29, 24 h
In short: (§2)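 HT-29 cells (~1 × 10^6) loaded 2 h at 37 °C with 177Lu conjugate (100,000 cpm), washed, then given fresh medium. Medium collected and replaced at 1, 2, 4, 8, 24 h and gamma-counted; cells lysed in 10% SDS at 24 h. Efflux expressed as % of total internalized activity (effluxed + cell-retained); n = 3.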

[9] = Ratio of drug uptake in SCID mouse xenograted with human HT-29 cells assessed as tumour retention to drug uptake in pancreas of SCID mouse xenografted with human HT-29 cells measured after 24 hrs using 177Lu labelled compound; type: ADME, tissue-based, Tumor/Pancreas; in short: as §1
[10] = Ratio of drug uptake in SCID mouse xenograted with human HT-29 cells assessed as tumour retention to drug uptake in large intestine of SCID mouse xenografted with human HT-29 cells measured after 24 hrs using 177Lu labelled compound; type: ADME, tissue-based, Tumor/Large intestine; in short: as §1
[11] = biological target: T1, Cathepsin B (Homo sapiens, UniProt P07858); assay: Binding affinity to human liver cathepsin B assessed as protein-conjugate adduct formation incubated for 30 mins using 177Lu labelled compound by SDS-PAGE analysis
In short: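 Purified human liver CatB or CatL (3 nM) in 50 mM sodium acetate/1 mM EDTA pH 5.0 incubated 30 min with 177Lu conjugate (500,000 cpm) in Tris/MgCl2/DTT buffer pH 5.5, alone or with E-64 (10 μM) or N1 (20 μM). Mixtures heated 85 °C 2 min, run on 16% tris-glycine gel at 110 V for 90 min, and read by phosphor autoradiography.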

[12] = Drug internalization in cytoplasm of human HT-29 cells within 2 hrs using Eu labelled compound by lysotracker green staining confocal microscopic analysis; type: ADME, subcellular; conditions: ht-29, 2 h
In short: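 HT-29 cells (1.25 × 10^5/well) incubated 2 h at 37 °C with natEu conjugate (5 μM), with or without N1 (20 μM). Lysotracker Green (100 nM) added for 1 h; cells washed, formaldehyde-fixed and imaged confocally at 405/488 nm excitation. Mean pixel intensity normalized to cell count.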

[13] = biological target: T1, Cathepsin B; assay: Inhibition of human liver cathepsin B assessed as second order rate constant using Z-Arg-Arg-AMC as substrate measured every 5 mins for 1 hr by fluorescence assay
In short: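 Human liver cathepsin B, 2 nM final, in 0.1 M phosphate pH 5.8 (1 mM EDTA, 2.7 mM DTT, 0.03% Brij35). Enzyme mixed with conjugate (1–500 nM final), then Z-Arg-Arg-AMC added (800 μM final); 37 °C. […] Biological triplicate.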

[14] = Drug internalization in human HT-29 cells assessed as efflux fraction measured at 2 hrs using 177Lu labelled compound by gamma counter method; type: ADME, cell-based; conditions: ht-29, 2 h; in short: as §2
[15] = Drug uptake in human HT-29 cells measured after 240 mins using 177Lu labelled compound by gamma counter method relative to control; type: ADME, cell-based; conditions: ht-29, 4 h
In short: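 HT-29 cells (~1 × 10^6 in 1 mL medium) were incubated with 177Lu-conjugate (100,000 cpm) at 37 °C and sampled at 15–240 min. After medium washes, surface-bound activity was stripped with pH 2.8 glycine-HCl/NaCl buffer, and the internalized fraction was taken from the 1% SDS lysate. Fractions were gamma-counted as % of total added activity; mean ± SD, n = 3.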

[16] = biological target: T1, Cathepsin B; assay: Binding affinity to cathepsin B in human HT-29 cells assessed as intracellular adduct formation at 0.74 MBq incubated for 4 hrs using 177Lu labelled compound by SDS-PAGE analysis; type: cell-based; parameters: dose or concentration left out as unconfirmed
In short: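 HT-29 cells (1 × 10^6/well) incubated 4 h at 37 °C with 177Lu conjugate (20 μCi, 0.74 MBq) in 1 mL medium, with or without E-64 (10 μM) or NTSR1 peptide N1 (20 μM). Cells washed and refed; at set times cells pooled, RIPA-lysed with protease inhibitor. Lysates heated 85 °C 2 min, run on 16% tris-glycine SDS-PAGE, and phosphor autoradiography taken after 72 h exposure.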

[17] = Drug retention in liver of mouse xenografted with human HT-29 cells assessed as tissue-conjugate adduct formation at 29.6 MBq measured after 72 hrs using 177Lu labelled compound by SDS-PAGE analysis; type: ADME, tissue-based; conditions: in vivo
In short: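 HT-29 xenograft mice given 800 μCi (29.6 MBq) 177Lu conjugate i.v. and killed at 72 h. Tumor, liver and kidney homogenized in RIPA with protease inhibitor and supernatants run on SDS-PAGE autoradiography. Other supernatant aliquots filtered through 10 kDa MWCO devices to give the % macromolecule-associated radioactivity; n = 3.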

[18] = Stability of 177Lu labelled compound in human serum assessed as parent compound remaining at 37 degC after 24 hrs by RP-HPLC analysis; type: ADME, cell-free; conditions: read-out: Stability
In short: (§3)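 Radioconjugate (1.5 mCi, 55.5 MBq) was incubated in 300 μL human serum at 37 °C. At 1, 3 and 24 h, acetonitrile was added and samples were spun at 12,000×g for 5 min. Supernatant was dried under nitrogen, reconstituted in water and analyzed by radio-HPLC.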

[19] = Stability of 177Lu labelled compound in human serum assessed as parent compound remaining at 37 degC after 1 hr RP-HPLC analysis; type: ADME, cell-free; conditions: read-out: Stability; in short: as §3

Ratio [1] | Ratio [2] | Ratio [3] | Ratio [4] | Ratio [5] | Ratio [6] | Ratio [7] | Drug uptake [8] [%] | Ratio [9] | Ratio [10] | Activity [11] | Drug uptake [12] | inhibition [13] | Drug uptake [14] [%] | Drug uptake [15] [%] | Activity [16] | Drug uptake [17] | remaining at 24 h [18] [%] | remaining at 1 h [19] [%] | K [13] [M⁻¹ s⁻¹] | SMILES
0.13 | 0.5 | 0.9 | 6.5 | 0.6 | 0.5 | 9 | 39 | 17 | 5 |  |  |  |  |  |  |  |  |  |  | Cc1cc(C)c(C(=O)OCC(=O)[C@H](CCCCNC(=O)CNC(=O)[C@@H](CO)NC(=O)[C@@H](CO)NC(=O)[C@@H](CO)NC(=O)Cn2cc(C[C@H](NC(=O)CN3CCN(CC(=O)O)CCN(CC(=O)O)CCN(CC(=O)O)CC3)C(=O)N[C@H](CO)C(=O)N[C@H](CO)C(=O)N[C@H](CO)C(=O)N[C@@H](CCCCN)C(=O)N3CCC[C@H]3C(=O)N(C)[C@@H](CCCNC(=N)N)C(=O)N[C@@H](CCCNC(=N)N)C(=O)N3CCC[C@H]3C(=O)N[C@@H](Cc3c(C)cc(O)cc3C)C(=O)N[C@H](C(=O)N[C@@H](CC(C)C)C(=O)O)C(C)(C)C)nn2)NC(=O)[C@H](Cc2ccccc2)NC(=O)OCc2ccccc2)c(C)c1
 |  |  |  |  |  |  |  |  |  | inactive | Active | inactive | 32.3 | 6 | inactive | Not Active | 49.5 | 84.7 |  | Cc1cc(O)cc(C)c1C[C@H](NC(=O)[C@@H]1CCCN1C(=O)[C@H](CCCNC(=N)N)NC(=O)[C@H](CCCNC(=N)N)N(C)C(=O)[C@@H]1CCCN1C(=O)[C@H](CCCCN)NC(=O)[C@@H](CO)NC(=O)[C@@H](CO)NC(=O)[C@@H](CO)NC(=O)[C@H](Cc1cn(CCNC(=O)[C@H](CCCNC(=N)N)NC(=O)[C@H](CC(C)C)NC(=O)CCC(=O)O)nn1)NC(=O)CN1CCN(CC(=O)O)CCN(CC(=O)O)CCN(CC(=O)O)CC1)C(=O)N[C@H](C(=O)N[C@@H](CC(C)C)C(=O)O)C(C)(C)C
0.1 | 5 | 1.7 | 30 | 5.9 | 8.5 | 38 | 50 | 36 | 6 | Active | Active |  | 27.3 | 6 | Active | Active | 36.9 | 93.6 | 67000 | Cc1cc(O)cc(C)c1C[C@H](NC(=O)[C@@H]1CCCN1C(=O)[C@H](CCCNC(=N)N)NC(=O)[C@H](CCCNC(=N)N)N(C)C(=O)[C@@H]1CCCN1C(=O)[C@H](CCCCN)NC(=O)[C@@H](CO)NC(=O)[C@@H](CO)NC(=O)[C@@H](CO)NC(=O)[C@H](Cc1cn(CCNC(=O)[C@H](CCCNC(=N)N)NC(=O)[C@H](CC(C)C)NC(=O)C2OC2C(=O)O)nn1)NC(=O)CN1CCN(CC(=O)O)CCN(CC(=O)O)CCN(CC(=O)O)CC1)C(=O)N[C@H](C(=O)N[C@@H](CC(C)C)C(=O)O)C(C)(C)C (stereo partly drawn)
